The source of these data is ChEMBL document CHEMBL1781899, “Synthesis of N-substituted 2-[(1E)-alkenyl]-4-(1H)-quinolone derivatives as antimycobacterial agents against non-tubercular mycobacteria” (Eur J Med Chem, 2011).

Structures are written as SMILES. Converted amounts (≈) assume the structure as drawn.

Data set [1] concerns Mycolicibacterium fortuitum. As to the kind of experiment: Antimycobacterial activity against Mycobacterium fortuitum ATCC 6841 after 3 days by MTT assay. Format: functional. Particulars: ATCC 6841, 72 h. For orientation: Formazan colour is commonly taken as a measure of viable cells.
The test system of data set [2] is Mycolicibacterium smegmatis. As to the kind of experiment: Antimycobacterial activity against Mycobacterium smegmatis mc2155 after 3 days by MTT assay. The class given is functional. The note with it: mc2155, 72 h. In short, it runs like this: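 Broth microdilution MIC. Inoculum grown on Columbia blood agar with 7% defibrinated horse blood, suspended in 0.9% NaCl to 5 × 10^5 cells/mL. Sterile, growth and isoniazid controls were included. Incubated 3 days at 37 °C; methanolic MTT added, dark violet indicating growth. Tests repeated three times.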

Data set [3] relates to Mycolicibacterium smegmatis. The data set can be described thus: Antimycobacterial activity against Mycobacterium smegmatis ATCC 14468 after 3 days by MTT assay. The class given is functional. Particulars: ATCC 14468, 72 h.
Data set [4] is described as follows: Cytotoxicity against human MRC5 cells assessed as cell viability at 100 uM after 72 hrs by XTT assay. The class given is cell-based. The note with it: read-out: Activity. In short, it runs like this:
(§1)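 MRC-5 cells seeded at 5 × 10^4 cells/well and grown 24 h in MEM. Compounds came from fresh ethanol stocks; solvent control was 0.1% ethanol. 72 h exposure at 37 °C, 5% CO2. XTT plus electron-coupling reagent (50:1) added for 4 h. Viability expressed as % of solvent control, triplicate on at least two plates (n = 6), mean ± SEM.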

The nature of data set [5]: Cytotoxicity against human MRC5 cells assessed as cell viability at 30 uM after 72 hrs by XTT assay. The class given is cell-based. Particulars: read-out: Activity. In short, it runs like this: as §1
A further data set deals with Mycolicibacterium phlei. As to the kind of experiment: Antimycobacterial activity against Mycobacterium phlei ATCC 11758 after 3 days by MTT assay. The class given is functional. Particulars: ATCC 11758, 72 h.
Data set [6] is described as follows: Cytotoxicity against human MRC5 cells assessed as cell viability at 0.12 uM after 72 hrs by XTT proliferation assay. The class given is cell-based. Particulars: read-out: Activity.

The term MIC denotes the lowest concentration that inhibits growth of the organism. A higher MIC goes with weaker potency. As for `C=CCn1c(/C=C/CCCCCCCC)cc(=O)c2ccccc21`, the minimum inhibitory concentration (MIC) was 4 µg/mL (≈ 12.4 µM) in data set [1], 1 µg/mL (≈ 3.09 µM) in data set [2], 2 µg/mL (≈ 6.18 µM) in data set [3] and 2 µg/mL (≈ 6.18 µM) in the data set with Mycolicibacterium phlei. Moreover, the viability at 72 h, 100 µM in data set [4] is 0.63%. Further, the viability at 72 h, 30 µM in data set [5] turned out to be 33%.
`C#CCn1c(/C=C/CCCCCCCCC)cc(=O)c2ccccc21`: it took 4 µg/mL (≈ 11.9 µM) to inhibit growth in data set [3] (MIC). In addition, in data set [4], the viability at 72 h, 100 µM stood at 26.3%. For the same molecule, in data set [5], the viability at 72 h, 30 µM is 92.3%.
For `C=CCn1c(/C=C/CCCCCCC)cc(=O)c2ccccc21`, in that order: 8 µg/mL (≈ 25.9 µM), 0.53% and 10.1%.
As for `CC[C@]1(O)C[C@@H]2CN(CCc3c([nH]c4ccccc34)[C@@](C(=O)OC)(c3cc4c(cc3OC)N(C)[C@H]3[C@@](O)(C(=O)OC)[C@H](OC(C)=O)[C@]5(CC)C=CCN6CC[C@]43[C@@H]65)C2)C1` [VINBLASTINE], the viability at 72 h, 0.12 µM in data set [6] is 60.1%.
In data set [3], `C#CCn1c(/C=C/CCCCCCCC)cc(=O)c2ccccc21` showed an MIC of 16 µg/mL (≈ 49.8 µM). Also, the viability at 72 h, 100 µM in data set [4] turned out to be 0.4%. For the same molecule, the viability at 72 h, 30 µM in data set [5] was found to be 43.6%.
For `CCCCCCCCCC/C=C/c1cc(=O)c2ccccc2n1CCCCC`, in that order: 8 µg/mL (≈ 21 µM), 0.25% and 31.6%.
For the molecule `O=C(O)c1cn(C2CC2)c2cc(N3CCNCC3)c(F)cc2c1=O` [CIPROFLOXACIN], in data set [3], the MIC was 0.125 µg/mL (≈ 0.377 µM).
In the case of `CCCCCCCCCCCC/C=C/c1cc(=O)c2ccccc2n1CCCC`, the lowest concentration to inhibit growth in data set [3] (MIC) was 128 µg/mL (≈ 324 µM). The viability at 72 h, 100 µM in data set [4] was determined as 0.51%. Besides, the viability at 72 h, 30 µM in data set [5] amounted to 10.9%.
For `CCCCCCC/C=C/c1cc(=O)c2ccccc2n1CC`, in that order: 8 µg/mL (≈ 26.9 µM), 52.6% and 96.6%.
In the case of `CCCCCCCCCCCC/C=C/c1cc(=O)c2ccccc2n1CCC`, it took 16 µg/mL (≈ 41.9 µM) to inhibit growth in data set [3] (MIC). Besides, the viability at 72 h, 100 µM in data set [4] was 0.72%. In addition, the viability at 72 h, 30 µM in data set [5] worked out at 42.6%.
As for `CCCCCCC/C=C/c1cc(=O)c2ccccc2n1CCC`, in data set [3], the MIC was determined as 4 µg/mL (≈ 12.8 µM). Besides, the viability at 72 h, 100 µM in data set [4] turned out to be 7.4%. For the same molecule, the viability at 72 h, 30 µM in data set [5] is 32.9%.
In the case of `NNC(=O)c1ccncc1` [ISONIAZID], the MIC was determined as 1 µg/mL (≈ 7.29 µM) in data set [1], 4 µg/mL (≈ 29.2 µM) in data set [2], 4 µg/mL (≈ 29.2 µM) in data set [3] and 16 µg/mL (≈ 117 µM) against Mycolicibacterium phlei.
Regarding `C#CCn1c(/C=C/CCCCCCCCCC)cc(=O)c2ccccc21`, the MIC in data set [3] was 64 µg/mL (≈ 183 µM). Further, in data set [4], the viability at 72 h, 100 µM stood at 0.64%. Also, the viability at 72 h, 30 µM in data set [5] stood at 40.7%.
On the same counts, the results for `CCCCCCCCCCC/C=C/c1cc(=O)c2ccccc2n1CCCCC` are 128 µg/mL (≈ 324 µM), 0.25% and 11.7%.
For the molecule `CCCCCCCC/C=C/c1cc(=O)c2ccccc2n1CC`, in data set [3], the MIC was found to be 4 µg/mL (≈ 12.8 µM). The viability at 72 h, 100 µM in data set [4] was found to be 0.53%. Also, in data set [5], the viability at 72 h, 30 µM was 39.2%.
For the molecule `CCCCCCCC/C=C/c1cc(=O)c2ccccc2n1CCC`, the MIC (in data set [1]; in data set [2]; in data set [3]; against Mycolicibacterium phlei) was 2 µg/mL (≈ 6.14 µM) in each case. For the same molecule, in data set [4], the viability at 72 h, 100 µM turned out to be 0.5%. The viability at 72 h, 30 µM in data set [5] was determined as 56.1%.
In data set [3], `CCCCCCCCCC/C=C/c1cc(=O)c2ccccc2n1CCCC` had an MIC of 4 µg/mL (≈ 10.9 µM). The viability at 72 h, 100 µM in data set [4] was determined as 0.45%. For the same molecule, the viability at 72 h, 30 µM in data set [5] turned out to be 42.4%.
On the same counts, the results for `C=CCn1c(/C=C/CCCCCCCCCCC)cc(=O)c2ccccc21` are 4 µg/mL (≈ 10.9 µM), 1.06% and 17.9%.
Take `C#CCn1c(/C=C/CCCCCCC)cc(=O)c2ccccc21`: the MIC was 32 µg/mL (≈ 104 µM) in data set [1], 2 µg/mL (≈ 6.51 µM) in data set [2], 2 µg/mL (≈ 6.51 µM) in data set [3] and 4 µg/mL (≈ 13 µM) against Mycolicibacterium phlei. For the same molecule, in data set [4], the viability at 72 h, 100 µM amounted to 63.9%. In data set [5], the viability at 72 h, 30 µM was found to be 71.1%.
For `CCCCCCCC/C=C/c1cc(=O)c2ccccc2n1CCCCC`, the MIC in data set [1] turned out to be 4 µg/mL (≈ 11.3 µM); in data set [2], 1 µg/mL (≈ 2.83 µM); in data set [3], 2 µg/mL (≈ 5.66 µM); with Mycolicibacterium phlei, 4 µg/mL (≈ 11.3 µM). Moreover, the viability at 72 h, 100 µM in data set [4] turned out to be 0.46%. Also, the viability at 72 h, 30 µM in data set [5] was determined as 61.7%.
In turn, `C=CCn1c(/C=C/CCCCCCCCCCCC)cc(=O)c2ccccc21` showed an MIC in data set [3] of 16 µg/mL (≈ 42.2 µM). In data set [4], the viability at 72 h, 100 µM amounted to 0.7%. In addition, the viability at 72 h, 30 µM in data set [5] turned out to be 98.2%.
In data set [3], `C#CCn1c(/C=C/CCCCCCCCCCCC)cc(=O)c2ccccc21` yielded an MIC of 128 µg/mL (≈ 339 µM). For the same molecule, the viability at 72 h, 100 µM in data set [4] came to 10%. The viability at 72 h, 30 µM in data set [5] was found to be 100%.
Take `CC[C@@H](CO)NCCN[C@@H](CC)CO` [ETHAMBUTOL]: the MIC is 16 µg/mL (≈ 78.3 µM) in data set [1], 4 µg/mL (≈ 19.6 µM) in data set [2], 2 µg/mL (≈ 9.79 µM) in data set [3] and 4 µg/mL (≈ 19.6 µM) in the data set on Mycolicibacterium phlei.
In turn, `CCCCCCCCC/C=C/c1cc(=O)c2ccccc2n1CCCCC` returned an MIC in data set [3] of 4 µg/mL (≈ 10.9 µM). Moreover, the viability at 72 h, 100 µM in data set [4] came to 0.38%. The viability at 72 h, 30 µM in data set [5] was found to be 41.6%.
